Test results reported in paper PMC12415985 (Journal of medicinal chemistry, 2025).
Read-outs that look alike come from different tables or passages of the source.

Assays:
TgME49-Fluc [1] = test: Luciferase-based tachyzoite growth inhibition assay; assay type: cell-based, Toxoplasma gondii; settings: for EC50: read-out: TgM49 EC50
[2] = test system: Tg68pBAG1:nLuc,DHFR bradyzoites; test: In vitro differentiated bradyzoite growth inhibition; assay type: cell-based, Toxoplasma gondii; settings: for EC50: Toxoplasma gondii
TgME49-Fluc [3] = test: Time dependent tachyzoite inhibition, 4 h washout vs 72 h continuous; assay type: cell-based, Toxoplasma gondii; settings: vs continuous 72 h
TgME49-EW bradyzoites = test: Ex vivo purified; assay type: cell-based, Toxoplasma gondii; settings: 3X EC90, 4 h washout vs continual treatment
TgME49-EW intact cysts = test: Intact tissue cyst treatment and plaque outgrowth assay; assay type: cell-based, Toxoplasma gondii
How it was run: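 Percoll-purified brain tissue cysts (10 per compound) were exposed to 3xEC90 in tubes at 37°C for 4 or 24 h, then washed 3× with PBS. Bradyzoites were freed by acid-pepsin, neutralized, and split into parallel 6-well plates with compound (constant) or without (washout). Plates ran 12−14 days at 37°C, 5% CO2. Plaques were ethanol-fixed, crystal-violet stained, counted by microscopy and normalized to the DMSO control.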

TgME49-FLuc tachyzoites [4] = assay type: in vivo, Toxoplasma gondii; settings: Ifngr1-/- mice, 0.25 mg/ml in drinking water, n=11
TgME49-FLuc tachyzoites [5] = settings: for Culture positive / Plaque positive / Survivors: n=8
THP-1 cells = test: Host cell cytotoxicity, THP-1; assay type: cell-based, human
How it was run: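 THP-1 cells were seeded at 10×10^3/well and differentiated with 10 ng/mL PMA for 24 h before compound addition. Compounds were given as a 10-dose 3-fold series from a 120 μM 2x working solution for 72 h at 37°C, 5% CO2. Viability was read by CellTiter-Glo luminescence.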

HepG2 cells = test: Host cell cytotoxicity, HepG2; assay type: cell-based, human
TgRH-PheRS[L497I]-FLuc = test: Growth inhibition of PheRS L497I resistant line vs parental line; assay type: cell-based, Toxoplasma gondii; settings: EC50 fold resistance, TgL497I vs parental TgRHΔhxgprtΔku80
How it was run: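 Firefly-luciferase tachyzoites were used: the PheRS[L497I] line, made in the parental TgRHΔΔ-FLuc (type I) strain, and the parental line itself. Each well of confluent HFF got 5×10^3 fresh tachyzoites and a 3-fold compound series, at 0.1% DMSO final. After 72 h at 37°C, cells were lysed and luciferase read. […] FR = resistant EC50 / parental EC50.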

Plasma protein binding [6] = assay type: in vitro ADME; settings: CD-1 mouse plasma
Plasma protein binding [7] = assay type: in vitro ADME
Brain homogenate binding = assay type: in vitro ADME; settings: CD-1 mouse brain homogenate
[8] = Microsomal stability, mouse liver microsomes; assay type: in vitro ADME
hERG = hERG (Homo sapiens, UniProt Q12809); test: hERG inhibition in CHO cell; assay type: cell-based; settings: read-out: hERG inhibition CHO cell IC50
MDCK-MDR1 = assay type: in vitro ADME
Pharmacokinetics in mice = assay type: in vivo, CD-1 mice; settings: 10 mg/kg PO
How it was run: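 Fasted male CD-1 mice (3 per group) received a single oral 10 mg/kg dose as a suspension. Blood and brain were sampled at 1, 3 and 8 h. Plasma was obtained by centrifugation and stored below −20 °C. Plasma and brain concentrations were measured by LC−MS/MS. Parameters came from noncompartmental analysis, and brain/plasma ratio is given at the indicated time.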

[9] = Toxoplasma gondii, read-out: TgME49 EC90
[10] = Experiment 1, 0.25 mg/ml in drinking water
[11] = formulation A, na = not detected

Chain of hERG (Q12809 whole entry): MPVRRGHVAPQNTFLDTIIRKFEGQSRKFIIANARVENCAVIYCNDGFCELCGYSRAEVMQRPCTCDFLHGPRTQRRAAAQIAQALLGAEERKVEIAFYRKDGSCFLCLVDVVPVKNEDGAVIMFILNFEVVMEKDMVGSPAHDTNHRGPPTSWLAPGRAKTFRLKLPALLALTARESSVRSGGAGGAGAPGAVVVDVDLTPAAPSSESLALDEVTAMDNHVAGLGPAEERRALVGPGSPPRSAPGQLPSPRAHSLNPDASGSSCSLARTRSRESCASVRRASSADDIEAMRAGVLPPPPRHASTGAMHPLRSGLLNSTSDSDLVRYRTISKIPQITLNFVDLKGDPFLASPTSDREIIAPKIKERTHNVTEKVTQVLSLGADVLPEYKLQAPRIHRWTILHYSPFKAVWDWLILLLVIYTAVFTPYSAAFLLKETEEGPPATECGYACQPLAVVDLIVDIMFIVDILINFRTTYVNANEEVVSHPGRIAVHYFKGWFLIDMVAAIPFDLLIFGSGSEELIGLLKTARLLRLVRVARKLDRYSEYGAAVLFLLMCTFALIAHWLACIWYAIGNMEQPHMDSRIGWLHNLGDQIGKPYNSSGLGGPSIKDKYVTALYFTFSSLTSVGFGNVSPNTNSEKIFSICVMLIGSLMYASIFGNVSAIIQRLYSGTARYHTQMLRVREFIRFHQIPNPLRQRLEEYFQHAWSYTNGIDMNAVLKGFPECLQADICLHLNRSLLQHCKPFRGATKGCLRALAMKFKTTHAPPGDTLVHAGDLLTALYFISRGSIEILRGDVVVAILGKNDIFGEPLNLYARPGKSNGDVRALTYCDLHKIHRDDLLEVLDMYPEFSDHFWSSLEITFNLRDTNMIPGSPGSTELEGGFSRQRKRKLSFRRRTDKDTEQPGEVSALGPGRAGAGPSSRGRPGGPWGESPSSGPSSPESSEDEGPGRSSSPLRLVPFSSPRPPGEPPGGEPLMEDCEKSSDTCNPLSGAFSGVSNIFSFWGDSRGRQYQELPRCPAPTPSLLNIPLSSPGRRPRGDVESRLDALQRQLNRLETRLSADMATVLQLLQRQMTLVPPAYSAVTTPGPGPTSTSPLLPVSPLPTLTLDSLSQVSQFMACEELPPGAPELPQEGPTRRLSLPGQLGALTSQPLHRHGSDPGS

O=C1C(O)=C([C@H]2CC[C@H](c3ccc(Cl)cc3)CC2)C(=O)c2ccccc21 [Atovaquone]
EC50 (TgME49-Fluc [1]; Toxoplasma gondii): 71 nM | EC90 (TgME49-Fluc [1]; [9]): 163 nM | EC50 ([2]; pH 8.2, read-out: Tg68 EC50 (Alkaline)): 1590 nM | EC50 ([2]; read-out: Tg68 EC50 (Glutamine)): 52 nM | potency after 4 h treatment vs continuous treatment (in words) (TgME49-Fluc [3]): only effective when used for 72 h treatment | inhibition of outgrowth of liberated bradyzoites (in words) (TgME49-EW bradyzoites): only active when used continuously | activity on intact cysts (in words) (TgME49-EW intact cysts; 3X EC90, 24 h treatment): among the most effective compounds in this assay

CCc1nc(N)nc(N)c1-c1ccc(Cl)cc1 [Pyrimethamine]
EC50 (TgME49-Fluc [1]; Toxoplasma gondii): 330 nM | EC90 (TgME49-Fluc [1]; [9]): 551 nM | potency after 4 h treatment vs continuous treatment (in words) (TgME49-Fluc [3]): only effective when used for 72 h treatment | inhibition of outgrowth of liberated bradyzoites (in words) (TgME49-EW bradyzoites): only active when used continuously

Nc1ccc(S(=O)(=O)Nc2ncccn2)cc1 [Sulfadiazine]
survival vs vehicle control (TgME49-FLuc tachyzoites [4]): survived significantly longer | weight loss (TgME49-FLuc tachyzoites [5]; [10]): little weight loss | Culture positive (TgME49-FLuc tachyzoites [5]; [10]): 6 | Plaque positive (TgME49-FLuc tachyzoites [5]; [10]): 7 | Survivors (TgME49-FLuc tachyzoites [5]; [10]): 8 | mice harboring chronic infection (of 8) (TgME49-FLuc tachyzoites [5]; Experiment 1, sulfadiazine in drinking water): 7

COc1ccc(NC(=O)N2CCCCN3[C@H](CN(C)C)[C@H](c4ccc(C#Cc5ccccc5)cc4)[C@@H]3C2)cc1 [BRD7929]
EC90 (TgME49-Fluc [1]; read-out: Tg EC90, Table 3): 134 ± 85 nM | EC50 (TgME49-Fluc [1]; ME49 expressing firefly luciferase, Table 2): 41 nM | EC90 (TgME49-Fluc [1]; read-out: TgME49 EC90, ME49 expressing firefly luciferase, Table 2): 139 nM | SSII (THP-1 cells; THP-1 CC50 / EC50 TgME49): 24 | CC50 (THP-1 cells; read-out: THP-1 CC50, Table 2): 1010 nM | SI (HepG2 cells; HepG2 CC50 / EC50 TgME49): 147 | CC50 (HepG2 cells; read-out: HepG2 CC50, Table 2): 6070 nM | TgL497I EC50/ Parental EC50 (FR) (TgRH-PheRS[L497I]-FLuc): 78 | fold elevation of bradyzoite EC50 compared to tachyzoite conditions ([2]; in vitro differentiated bradyzoites vs tachyzoites): 3 to 5 fold | Plasma protein binding % (CD-1 mouse) (Plasma protein binding [6]): 99.6% | Plasma protein binding % (human) (Plasma protein binding [7]): 99.56% | Brain Homogenate binding %(CD-1 mouse) (Brain homogenate binding): 99.98% | Eh (hepatic extraction) ([8]; calculated with mouse liver blood flow of 90ml/min/kg, second value of cell): 0.40 | Microsomal stability mouse ([8]; mouse liver microsomes, first value of cell): 15.41 µL/min/mg | IC50 (hERG): 540 nM | MDCK-MDR1 Permeability A-B Papp (MDCK-MDR1): 0.28 10^−6cm/s | MDCK-MDR1 Permeability B-A Papp (MDCK-MDR1): 9.62 10^−6cm/s | Plasma Cmax/D (Pharmacokinetics in mice; formulation A (75% PEG300, 25% D5W), na = not detected): 40.6 ± 10.4 ng/mL | Mouse B/P (time) (Pharmacokinetics in mice; formulation A, 8h): 4.4 (8h) | Brain AUClast/D (Pharmacokinetics in mice; [11]): 807 ng·h/mL | Brain Cmax/D (Pharmacokinetics in mice; [11]): 179 ± 60.7 ng/mL | Plasma AUClast/D (Pharmacokinetics in mice; [11]): 220.9 ng·h/mL | inhibition of outgrowth from intact cysts (TgME49-EW intact cysts; 3X EC90, 24 h treatment followed by washing and plating without compound): up to 50% | weight loss (TgME49-FLuc tachyzoites [5]; Experiment 1, 10 mg/kg QD): little weight loss | Survivors (TgME49-FLuc tachyzoites [5]; Experiment 1, 10 mg/kg QD p.o. 4-10 DPI): 8 | Culture positive (TgME49-FLuc tachyzoites [5]; Experiment 1, 10 mg/kg QD, outgrowth in HFF culture): 1 | Plaque positive (TgME49-FLuc tachyzoites [5]; Experiment 1, 10 mg/kg QD, plaquing assay after 14 days): 1 | EC50 of recovered parasites (TgME49-FLuc tachyzoites [5]; Experiment 1, 10 mg/kg QD, EC50 determination using TgME49 expressing firefly luciferase): No change | mice harboring chronic infection (of 8) (TgME49-FLuc tachyzoites [5]; Experiment 1, 10 mg/kg QD, brain homogenate outgrowth): 1
